# Test results taken from ChEMBL document CHEMBL1671680, “Pradimicin S, a highly soluble nonpeptidic small-size carbohydrate-binding antibiotic, is an anti-HIV drug lead for both microbicidal and systemic use” (Antimicrob Agents Chemother, 2010).
# Active and inactive are the calls of the source. No cut-off for these calls is given here.
# How the values were obtained:
# [1] = Cytotoxicity against human thymidine kinase-negative OST cells after 3 to 4 days; format: cell-based
# [2] = system: Human immunodeficiency virus 1; experiment: Antiviral activity against compound pretreated X4 tropic HIV-1 3B infected in human Raji cells expressing DC-SIGN gene assessed as prevention of syncytium formation between persistently HIV-1 3B-infected Raji cells and uninfected human C8166 cells after 42 hrs by microscopic analysis; format: functional, organism-based; settings: Human immunodeficiency virus 1, 3B
# In short: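 Compound-pretreated virus captured by Raji/DC-SIGN cells for 60 min at 37°C, washed, then 200 μl mixed with 2 × 10^5 C8166 cells (further 5-fold dilution) and incubated 36–48 h at 37°C; syncytium formation scored microscopically.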
# [3] = system: Human immunodeficiency virus 1; experiment: Binding affinity to HIV-1 HXB2 gp41 after 6 mins by SPR analysis
# [4] = system: Human immunodeficiency virus 1; experiment: Binding affinity to HIV-1 3B gp120 assessed as association rate constant after 6 mins by SPR analysis in presence of 10 mM CaCl2
# [5] = system: Human immunodeficiency virus 1; experiment: Binding affinity to HIV-1 HXB2 gp41 assessed as association rate constant after 6 mins by SPR analysis in presence of 10 mM CaCl2
# [6] = Binding affinity to HIV-1 HXB2 gp41 after 6 mins by SPR analysis in presence of 10 mM CaCl2; parameters: species or system Human immunodeficiency virus 1
# PBMC [7] = experiment: Immunostimulatory activity against human PBMC assessed as IL-15 production at 21 uM after 72 hrs; format: functional, cell-based
# In short: (§1)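 Unstimulated PBMCs and PHA-blasts from three donors, in three independent experiments, cultured with test compound at 20 μg/ml (21 or 22 μM). Supernatants collected after 72 h. The cytokine profile was read on a Bio-Plex 27-plex human cytokine bead immunoassay, using beads coupled to cytokine-specific monoclonal antibodies and run per the kit instructions.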
# PBMC [8] = experiment: Immunostimulatory activity against human PBMC assessed as FGF production at 21 uM after 72 hrs; format: functional, cell-based
# In short: (§2)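 PBMCs and PHA blasts from three donors (three independent experiments) cultured with 21 μM compound; supernatants collected at 72 h; cytokines quantified with the Bio-Plex human 27-plex bead immunoassay.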
# PBMC [9] = experiment: Immunostimulatory activity against human PBMC assessed as GM-CSF production at 21 uM after 72 hrs; format: functional, cell-based; in short: as §2
# PBMC [10] = experiment: Immunostimulatory activity against human PBMC assessed as MIP-1beta production at 21 uM after 72 hrs; format: functional, cell-based; in short: as §1
# PBMC [11] = experiment: Immunostimulatory activity against human PBMC assessed as VEGF production at 21 uM after 72 hrs; format: functional, cell-based; in short: as §1
# PBMC [12] = experiment: Immunostimulatory activity against human PBMC assessed as IL-9 production at 22 uM after 72 hrs; format: functional, cell-based; in short: as §1
# PBMC [13] = experiment: Immunostimulatory activity against human PBMC assessed as IL-10 production at 22 uM after 72 hrs; format: functional, cell-based
# PBMC [14] = experiment: Immunostimulatory activity against human PBMC assessed as IP-10 production at 22 uM after 72 hrs; format: functional, cell-based; in short: as §1
# PBMC [15] = experiment: Immunostimulatory activity against human PBMC assessed as RANTES production at 22 uM after 72 hrs; format: functional, cell-based; in short: as §1
# PBMC [16] = experiment: Immunostimulatory activity against human PBMC assessed as suppression of IL-2 production at 21 uM after 72 hrs; format: functional; in short: as §1
# PBMC [17] = experiment: Immunostimulatory activity against human PBMC assessed as suppression of G-CSF production at 21 uM after 72 hrs; format: functional; in short: as §1
# PBMC [18] = experiment: Immunostimulatory activity against human PBMC assessed as suppression of PDGF production at 21 uM after 72 hrs; format: functional; in short: as §1
# PBMC [19] = experiment: Immunostimulatory activity against human PBMC assessed as suppression of IL-4 production at 22 uM after 72 hrs; format: functional; in short: as §1
# PBMC [20] = experiment: Immunostimulatory activity against human PBMC assessed as suppression of IL-9 production at 22 uM after 72 hrs; format: functional; in short: as §1
# PBMC [21] = experiment: Immunostimulatory activity against human PBMC assessed as suppression of IL-15 production at 22 uM after 72 hrs; format: functional; in short: as §1
# PBMC [22] = experiment: Immunostimulatory activity against human PBMC assessed as suppression of PDGF production at 22 uM after 72 hrs; format: functional
# [23] = system: Human immunodeficiency virus 1; experiment: Binding affinity to HIV-1 3B gp120 after 6 mins by SPR analysis at pH 4
# [24] = system: Human immunodeficiency virus 1; experiment: Antiviral activity against X4 tropic HIV-1 3B infected in human PBMC assessed as inhibition of viral replication […] by ELISA; format: functional, organism-based; settings: Human immunodeficiency virus 1, 3B
# In short: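 PBMCs from healthy donors were stimulated with PHA (2 μg/ml) for 3 days, then seeded at 0.5 × 10^6 cells/well in RPMI 1640 with 10% FCS, IL-2 (25 U/ml) and compound. Virus was added at a final 250 pg p24/ml. Supernatant was taken at day 12 for p24 antigen ELISA.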
# [25] = system: Human immunodeficiency virus 2; experiment: Antiviral activity against X4 tropic HIV-2 BV-5061 W infected in human PBMC assessed as inhibition of viral replication […] by ELISA; format: functional, organism-based; settings: Human immunodeficiency virus 2, BV-5061
# In short: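 PHA-stimulated (2 μg/ml, 3 days) donor PBMC blasts seeded at 0.5 × 10^6 cells/well with compound dilutions in RPMI 1640 + 10% FCS + IL-2 (25 U/ml); virus added at 250 pg p24 or p27/ml final; supernatant p24 (HIV-1) or p27 (HIV-2) antigen measured by ELISA at day 12; EC50 from antigen reduction.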
# [26] = system: Human immunodeficiency virus 1; experiment: Ratio of EC90 to EC50 for R5 tropic HIV-1 clade B isolate US2 infected in human PBMC; format: functional
# In short: (§3)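 PBMCs from healthy donors were PHA-stimulated (2 μg/ml, 3 days, 37°C), then seeded at 0.5 × 10^6 per well with compound dilutions in RPMI 1640 with 10% FCS and IL-2 (25 U/ml). Virus was added at 250 pg p24 or p27/ml final. On day 12, supernatant HIV-1 p24 or HIV-2 p27 was measured by ELISA, giving EC50 and EC90.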
# [27] = system: Human immunodeficiency virus 1; experiment: Ratio of EC90 to EC50 for X4 tropic HIV-1 clade D isolate UG270 infected in human PBMC; format: functional; in short: as §3
# [28] = system: Human immunodeficiency virus 1; experiment: Ratio of EC90 to EC50 for R5 tropic HIV-1 clade A/E isolate ID12 infected in human PBMC; format: functional
# [29] = system: Human immunodeficiency virus 1; experiment: Ratio of EC90 to EC50 for R5 tropic HIV-1 clade F isolate BZ163 infected in human PBMC; format: functional; in short: as §3
# [30] = system: Human immunodeficiency virus 1; experiment: Antiviral activity against HIV-1 3B infected in human MT4 cells assessed as inhibition of virus-induced cytopathicity after 7 days by trypan blue staining; format: functional, organism-based; settings: Human immunodeficiency virus 1, 3B, MT4, 168 h
# [31] = Cytotoxicity against human CEM cells after 7 days by trypan blue staining; format: cell-based, CCRF-CEM
# [32] = system: Human immunodeficiency virus 1; experiment: Antiviral activity against X4 tropic HIV-1 clade D isolate UG270 infected in human PBMC assessed as inhibition of viral replication after 12 days by ELISA; settings: Human immunodeficiency virus 1, clade D isolate UG270, 12 days
# [33] = system: Human immunodeficiency virus 1; experiment: Antiviral activity against R5 tropic HIV-1 clade A/E isolate ID12 infected in human PBMC assessed as inhibition of viral replication after 12 days by ELISA; settings: Human immunodeficiency virus 1, clade A/E isolate ID12, 12 days
SMILES,CC50 [1] [µM],EC50 [2] [µM],Activity [3],Ka [4] [×10⁴ /M/s],Ka [5] [×10³ /M/s],Kd [6] [µM],Activity (PBMC [7]),Activity (PBMC [8]),Activity (PBMC [9]),Activity (PBMC [10]),Activity (PBMC [11]),Activity (PBMC [12]),Activity (PBMC [13]),Activity (PBMC [14]),Activity (PBMC [15]),fold change (FC) (PBMC [16]),fold change (FC) (PBMC [17]),fold change (FC) (PBMC [18]),fold change (FC) (PBMC [19]),fold change (FC) (PBMC [20]),also measured
CN[C@@H]1[C@H](O[C@@H]2OC[C@@H](O)[C@H](O)[C@H]2O)[C@@H](O)[C@H](O[C@H]2c3cc(C)c(C(=O)N[C@H](C)C(=O)O)c(O)c3-c3c(cc4c(c3O)C(=O)c3cc(OC)cc(O)c3C4=O)[C@@H]2O)O[C@@H]1C [PRADIMICIN A],> 50,3.4,inactive,1.49,1.96,14.9,inactive,inactive,inactive,inactive,inactive,inactive,inactive,inactive,inactive,4,2,2,2,2,fold change (FC) (PBMC [21]): 2; fold change (FC) (PBMC [22]): 2; Activity [23]: Active; EC50 [24]: 2.6 µM; EC50 [25]: 4.3 µM; Ratio [26]: 2; Ratio [27]: 2; Ratio [28]: 2; Ratio [29]: 2; EC50 [30]: 5.2 µM; CC50 at 168 h [31]: > 100 µM; EC50 [32]: 3 µM; EC50 [33]: 4.7 µM
CN[C@@H]1[C@H](O[C@@H]2O[C@H](CO)[C@@H](O)[C@H](OS(=O)(=O)O)[C@H]2O)[C@@H](O)[C@H](O[C@H]2c3cc(C)c(C(=O)N[C@H](C)C(=O)O)c(O)c3-c3c(cc4c(c3O)C(=O)c3cc(OC)cc(O)c3C4=O)[C@@H]2O)O[C@@H]1C [PRADIMICIN S],> 230,7.1,inactive,1.27,2.73,9.93,inactive,inactive,inactive,inactive,inactive,inactive,inactive,inactive,inactive,4,2,2,2,2,fold change (FC) (PBMC [21]): 2; fold change (FC) (PBMC [22]): 2; Activity [23]: Active; EC50 [24]: 8.5 µM; EC50 [25]: 3.1 µM; Ratio [26]: 2; Ratio [27]: 2; Ratio [28]: 2; Ratio [29]: 2; EC50 [30]: 5 µM; CC50 at 168 h [31]: > 100 µM; EC50 [32]: 18 µM; EC50 [33]: 15 µM
